According to ChEMBL document CHEMBL4680189, “Immunosuppressive properties of amino acid and peptide derivatives of mycophenolic acid” (Eur J Med Chem, 2020):
Calls of active or inactive are those of the source. The rule behind the calls is not given here. Where a SMILES comes first, the peptide text is derived from it. [ ]: non-standard residue; d: D form. The star is where a group is joined. Mycophenolyl = COc1c(C)c2c(c(O)c1C/C=C(\C)CCC(=O)*)C(=O)OC2; Arg(NO2) = N=C(NCCC[C@H](N)C(=O)O)N[N+](=O)[O-]

Legend:
Jurkat [1] = test: Immunosuppression-mediated cytotoxicity against human Jurkat T cells assessed as reduction in cell viability incubated for 48 hrs by MTT assay; format: cell-based
Summary of the method: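 Jurkat cells in RPMI-1640 with 10% FBS and P/S, 50×10^3 cells/well, exposed in triplicate to serial dilutions from 1 mg/mL (DMSO/medium) for 48 h at 37 °C, 5% CO2. MTT (5 mg/ml) then added for 3 h. Formazan dissolved in 0.4 N HCl–isopropanol, absorbance read at 570 nm. IC50 from curve fitting; viability at 1 mg/mL used where IC50 could not be reached.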

[2] = Immunosuppression-mediated antiproliferative activity against anti-CD3/anti-CD28-stimulated human PBMC cells assessed as inhibition of cell growth incubated for 72 hrs by VPD450 staining based flow cytometry; format: functional
Summary of the method: (§1)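 Cells stained with VPD450 (2 μL of 1 mM dye per 10-30×10^6 cells in 1 mL PBS, 15 min, 37 °C), washed. PBMC: 50×10^3 cells/well with anti-CD3/anti-CD28, serial compound dilutions, 72 h. Jurkat: 50×10^3 cells/well, 48 h. 37 °C, 5% CO2, triplicate. Dye dilution by flow cytometry; EC50 from curve fit.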

[3] = Selectivity index, ratio of IC50 for cytotoxicity against human PBMC by MTT assay to EC50 for antiproliferative activity against human PBMC by VPD450 staining based flow cytometry
Summary of the method: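 Ratio of the MTT cytotoxicity IC50 (72 h, stimulated PBMC) to the VPD450 antiproliferative EC50 (72 h, stimulated PBMC), both from fitted concentration-response curves.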

Jurkat [4] = test: Immunosuppression-mediated antiproliferative activity against human Jurkat T cells assessed as inhibition of cell growth at 1 mg/ml incubated for 48 hrs by VPD450 staining based flow cytometry relative to control; format: functional; design: scale not given: the % may be the effect or the level left
Summary of the method: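 Jurkat cells stained with VPD450 (2 μL of 1 mM dye per 10-30×10^6 cells, 15 min, 37 °C) and plated at 50×10^3 cells/well. Compound added at the top concentration, 1 mg/mL (1 mg dissolved in 20 μL DMSO, made up to 1 mL with medium). 48 h at 37 °C, 5% CO2, in triplicate. Read by flow cytometry; […].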

[5] = Immunosuppression-mediated cytotoxicity against anti-CD3/anti-CD28-stimulated human PBMC cells assessed as reduction in cell viability incubated for 72 hrs by MTT assay; format: cell-based
Summary of the method: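 PBMC from buffy coats of healthy donors, isolated on a Ficoll gradient with erythrocyte lysis. Plated at 50×10^3 cells/well with anti-CD3/anti-CD28, serial compound dilutions, in triplicate. Incubated 72 h, 37 °C, 5% CO2. MTT added for 3 h, formazan dissolved in acidified isopropanol (0.4 N HCl), A570 read. Three donors averaged; IC50 from curve fit.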

[6] = Stability in human Jurkat T cells assessed as compound remaining at EC50 concentration after 3 days by HPLC-MS analysis; format: ADME, cell-based; details: time 3 day, read-out: Stabilty
Summary of the method: (§2)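 Compounds incubated at their EC50 concentrations with Jurkat cells for 5 days, sampled daily. Amount measured by HPLC-MS: C18 column at 40 °C, 0.4 mL/min, 0.1% HCOOH water to ACN/MeOH gradient, UV 254 nm, ESI-MS. Peak area on day 1 taken as 100%.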

[7] = Selectivity index, ratio of IC50 for cytotoxicity against human Jurkat T cells by MTT assay to EC50 for antiproliferative activity against human Jurkat T cells by VPD450 staining based flow cytometry
Summary of the method: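 Jurkat IC50 from the 48 h MTT assay (50×10^3 cells/well, triplicate) divided by Jurkat EC50. […] Cells treated 48 h with serial dilutions, then dye dilution read by flow cytometry and fitted.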

Jurkat [8] = test: Immunosuppression-mediated antiproliferative activity against human Jurkat T cells assessed as inhibition of cell growth incubated for 48 hrs by VPD450 staining based flow cytometry; format: functional; summary of the method: as §1
PBMC = test: Immunosuppression-mediated antiproliferative activity against anti-CD3/anti-CD28-stimulated human PBMC cells assessed as inhibition of cell growth incubated for 72 hrs in presence of GMP by VPD450 staining based flow cytometry; format: functional
Summary of the method: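 VPD450-stained PBMC, 50×10^3 cells/well, anti-CD3/anti-CD28 stimulation, serial compound dilutions plus GMP at 50 μM in the well. Incubated 72 h at 37 °C, 5% CO2, in triplicate. Proliferation read by flow cytometry as dye dilution and expressed relative to controls.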

[9] = Stability in human Jurkat T cells assessed as compound remaining at EC50 concentration after 5 days by HPLC-MS analysis; format: ADME, cell-based; details: time 5 day, read-out: Stabilty; summary of the method: as §2
[10] = Immunosuppression-mediated cytotoxicity against anti-CD3/anti-CD28-stimulated human PBMC cells assessed as reduction in cell viability at 1 mg/ml incubated for 72 hrs by MTT assay relative to control; format: cell-based
Summary of the method: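 Anti-CD3/anti-CD28-stimulated PBMC, 50×10^3 cells/well, exposed to compound at the highest concentration, 1 mg/mL, for 72 h at 37 °C, 5% CO2, in triplicate. MTT for 3 h, acidified isopropanol, A570. Viability calculated at that concentration; three donors averaged.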

Jurkat [11] = test: Immunosuppression-mediated cytotoxicity against human Jurkat T cells assessed as reduction in cell viability at 1 mg/ml incubated for 48 hrs by MTT assay relative to control; format: cell-based
Summary of the method: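 Jurkat cells (RPMI-1640, 10% FBS) plated at 50×10^3 cells/well and exposed to 1 mg/mL compound (1 mg in 20 μL DMSO, made up to 1 mL with medium). 48 h at 37 °C, 5% CO2, in triplicate. MTT (5 mg/mL stock) for 3 h, acidified isopropanol, A570. Viability calculated at that concentration.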

With `COC(=O)[C@H](CCCNC(=N)N[N+](=O)[O-])NC(=O)[C@@H]1CCCN1C(=O)[C@H](CCCCNC(=O)[C@H](C)N)NC(=O)[C@@H](NC(=O)CC/C(C)=C/Cc1c(O)c2c(c(C)c1OC)COC2=O)[C@@H](C)O` (Mycophenolyl-TK(Ala)P[Arg(NO2)]-OMe) as the molecule, how does the IC50 (Jurkat [1]) read?
Its IC50 is 1000 µM.

And the EC50 [2]?
Its EC50 is 259 µM.

And the “Ratio IC50/EC50” value [3]?
Its value is 2.2.

What about the Activity (Jurkat [4]) of the same molecule?
The Activity was 55.31%.

What about the IC50 [5] of the same molecule?
The IC50 was 560 µM.

What about the remaining at 72 h [6] of the same molecule?
Its remaining at 72 h is 50%.

For `COC(=O)[C@@H](NC(=O)CC/C(C)=C/Cc1c(O)c2c(c(C)c1OC)COC2=O)[C@@H](C)O`, which IC50 (Jurkat [1]) is on record?
The IC50 was 17 µM.

What about the EC50 [2] of the same molecule?
Its EC50 is 10 µM.

And the “Ratio IC50/EC50” value [3]?
Its value is 5.7.

What about the “Ratio IC50/EC50” value [7] of the same molecule?
Its value is 1.8.

And the EC50 (Jurkat [8])?
Its EC50 is 10 µM.

What about the IC50 [5] of the same molecule?
Its IC50 is 57 µM.

What about the Activity (PBMC) of the same molecule?
The Activity was “inactive”.

What about the remaining at 120 h [9] of the same molecule?
Its remaining at 120 h is over 40%.

With `COC(=O)[C@H](CCCNC(=N)N[N+](=O)[O-])NC(=O)[C@@H]1CCCN1C(=O)[C@H](CCCCNC(=O)[C@@H](N)C(C)C)NC(=O)[C@@H](NC(=O)CC/C(C)=C/Cc1c(O)c2c(c(C)c1OC)COC2=O)[C@@H](C)O` (Mycophenolyl-TK(Val)P[Arg(NO2)]-OMe) as the molecule, how does the EC50 [2] read?
The EC50 was 432 µM.

And the Activity [10]?
Its Activity is 56.81%.

And the Activity (Jurkat [4])?
The Activity was 55.1%.

And the Activity (Jurkat [11])?
The Activity was 66.56%.

And the Activity (PBMC)?
The Activity was “inactive”.

Which EC50 [2] does the source give for `COC(=O)[C@H](CCCNC(=N)N[N+](=O)[O-])NC(=O)[C@@H]1CCCN1C(=O)[C@H](CCCCN)NC(=O)[C@@H](NC(=O)CC/C(C)=C/Cc1c(O)c2c(c(C)c1OC)COC2=O)[C@@H](C)O` (Mycophenolyl-TKP[Arg(NO2)]-OMe) here?
The EC50 was 130 µM.

What about the Activity [10] of the same molecule?
The Activity was 99.09%.

What about the Activity (Jurkat [4]) of the same molecule?
Its Activity is 60.78%.

What about the Activity (Jurkat [11]) of the same molecule?
Its Activity is 85.82%.

With `COC(=O)[C@@H](NC(=O)[C@H](CCCCN)NC(=O)[C@@H]1CCCN1C(=O)[C@H](CCCNC(=N)N[N+](=O)[O-])NC(=O)CC/C(C)=C/Cc1c(O)c2c(c(C)c1OC)COC2=O)[C@@H](C)O` (Mycophenolyl-[Arg(NO2)]PKT-OMe) as the molecule, how does the IC50 (Jurkat [1]) read?
The IC50 was 971 µM.

What about the EC50 [2] of the same molecule?
Its EC50 is 35.4 µM.

And the “Ratio IC50/EC50” value [3]?
Its value is 18.

And the “Ratio IC50/EC50” value [7]?
Its value is 1.5.

What about the EC50 (Jurkat [8]) of the same molecule?
Its EC50 is 664 µM.

What about the IC50 [5] of the same molecule?
Its IC50 is 634 µM.

What about the Activity (PBMC) of the same molecule?
Its Activity is “inactive”.

What about the remaining at 72 h [6] of the same molecule?
The remaining at 72 h was 50%.

With `CC[C@H](C)[C@H](N)C(=O)NCCCC[C@H](NC(=O)[C@@H]1CCCN1C(=O)[C@H](CCCNC(=N)N[N+](=O)[O-])NC(=O)CC/C(C)=C/Cc1c(O)c2c(c(C)c1OC)COC2=O)C(=O)N[C@H](C(=O)OC)[C@@H](C)O` (Mycophenolyl-[Arg(NO2)]PK(Ile)T-OMe) as the molecule, how does the EC50 [2] read?
The EC50 was 152 µM.

What about the “Ratio IC50/EC50” value [3] of the same molecule?
The value was 3.5.

What about the Activity (Jurkat [4]) of the same molecule?
Its Activity is 52.77%.

What about the Activity (Jurkat [11]) of the same molecule?
The Activity was 52.48%.

And the IC50 [5]?
The IC50 was 533 µM.
